# In ChEMBL document CHEMBL1142686, “CoMFA, synthesis, and pharmacological evaluation of (E)-3-(2-carboxy-2-arylvinyl)-4,6-dichloro-1H-indole-2-carboxylic acids: 3-[2-(3-aminophenyl)-2-carboxyvinyl]-4,6-dichloro-1H-indole-2-carboxylic acid, a potent selective glycine-site NMDA receptor antagonist” (J Med Chem, 2005):
# Several values for one entry are separate records, joined by “and”; a condition that tells them apart may be missing. Equal values may be shown once.
# Legend:
# [1] = molecular target: Glutamate NMDA receptor; experiment: Antagonist activity of compound against rat N-methyl-D-aspartate glutamate receptor using 11 nM [3H]glycine; assay type: functional
# [2] = molecular target: Glutamate NMDA receptor; experiment: In vitro inhibitory concentration against binding of the [3H]glycine to strychnine-insensitive glycine binding sites of rat N-methyl-D-aspartate glutamate receptor; assay type: protein-complex assay
# [3] = species on record: Rattus norvegicus; experiment: In vitro inhibitory concentration against glutamate stimulated accumulation of cyclic GMP in neonatal rat cerebral slices; assay type: functional
# [4] = tested on: Mus musculus; experiment: In vivo effective dose of compound to protect mice from quinolinic acid seizures upon intravenous administration; assay type: functional
# [5] = tested on: Mus musculus; experiment: In vivo effective dose to protect the mouse (DBA/2J) from audiogenic seizures upon intraperitoneal administration; assay type: functional; conditions: ip
# [6] = tested on: Mus musculus; experiment: In vivo effective dose against harmaline induced cGMP elevation in mouse cerebellum upon intravenous administration; assay type: functional
# [7] = tested on: Rattus norvegicus; experiment: In vivo effective dose to protect rats against maximal electroshock induced seizures upon intravenous administration; assay type: functional
# Procedure, shortened: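 Maximal electroshock seizures in adult male CDF rats, compound iv, vehicle water, saline or 50 mM Tris base at 1 mL/kg.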
# [8] = tested on: Rattus norvegicus; experiment: Reduction of infarct in rat with proximal middle cerebral artery occlusion at total dose of 245 mg/kg after 30 min initiation (duration of effect 6 h); assay type: functional
# [9] = tested on: Rattus norvegicus; experiment: Reduction of infarct in rat with proximal middle cerebral artery occlusion at total dose of 490 mg/kg after 30 min initiation (duration of effect 6 h); assay type: functional
# [10] = tested on: Rattus norvegicus; experiment: Reduction of infarct in rat with proximal middle cerebral artery occlusion at total dose of 245 mg/kg after 120 min initiation (duration of effect 6 h); assay type: functional
# [11] = tested on: Rattus norvegicus; experiment: Reduction of infarct in rat with proximal middle cerebral artery occlusion at total dose of 245 mg/kg after 180 min initiation (duration of effect 6 h); assay type: functional
# [12] = tested on: Rattus norvegicus; experiment: Reduction of infarct in rat with proximal middle cerebral artery occlusion at total dose of 245 mg/kg after 360 min initiation (duration of effect 6 h); assay type: functional
# [13] = tested on: Rattus norvegicus; experiment: Reduction of infarct in rat with proximal middle cerebral artery occlusion at total dose of 245 mg/kg after 480 min initiation (duration of effect 6 h); assay type: functional
# [14] = tested on: Rattus norvegicus; experiment: Reduction of infarct in rat with proximal middle cerebral artery occlusion at total dose of 31.5 mg/kg after 30 min initiation (duration of effect 6 h); assay type: functional
# [15] = tested on: Rattus norvegicus; experiment: Reduction of infarct in rat with proximal middle cerebral artery occlusion at total dose of 490 mg/kg after -15 min initiation (duration of effect 6 h); assay type: functional
# [16] = tested on: Rattus norvegicus; experiment: Reduction of infarct volume in rat with distal middle cerebral artery occlusion at total dose of 135 mg/kg after 30 min of initiation (duration of effect 4 h); assay type: functional
# [17] = tested on: Rattus norvegicus; experiment: Reduction of infarct volume in rat with distal middle cerebral artery occlusion at total dose of 126 mg/kg after -15 min of initiation (duration of effect 6 h); assay type: functional
# [18] = tested on: Rattus norvegicus; experiment: Reduction of infarct in rat with proximal middle cerebral artery occlusion at total dose of 16 mg/kg after 30 min initiation (duration of effect 6 h); assay type: functional
# [19] = tested on: Rattus norvegicus; experiment: Reduction of infarct in rat with proximal middle cerebral artery occlusion at total dose of 62 mg/kg after 30 min initiation (duration of effect 6 h); assay type: functional
# [20] = tested on: Rattus norvegicus; experiment: Reduction of infarct in rat with proximal middle cerebral artery occlusion at total dose of 123 mg/kg after 30 min initiation (duration of effect 6 h); assay type: functional
# [21] = tested on: Rattus norvegicus; experiment: Reduction of infarct volume in rat with distal middle cerebral artery occlusion at total dose of 245 mg/kg after -15 min of initiation (duration of effect 6 h); assay type: functional
# [22] = tested on: Rattus norvegicus; experiment: Reduction of infarct volume in rat with distal middle cerebral artery occlusion at total dose of 490 mg/kg after -15 min of initiation (duration of effect 6 h); assay type: functional
# [23] = Half life was measured in rat following intravenous administration; assay type: ADME, organism-based; conditions: in vivo
# [24] = molecular target: Glutamate NMDA receptor; experiment: Antagonist activity of compound against rat N-methyl-D-aspartate glutamate receptor using [3H]glycine
# [25] = molecular target: Glutamate NMDA receptor; experiment: Binding affinity against strychnine-insensitive glycine sites of rat N-methyl-D-aspartate glutamate receptor using [3H]glycine; assay type: protein-complex assay
# Procedure, shortened: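 Strychnine-insensitive [3H]glycine binding to washed, Triton-treated rat cortical/hippocampal membranes. Triplicates with strychnine and 400 µg protein in 50 mM HEPES-KOH pH 7.4, 30 min at 4 °C. Ended by centrifugation; pellets counted by scintillation; nonspecific binding taken in 0.1 mM D-serine. IC50 = concentration halving specific binding, mean of two or more experiments, fitted by logistic nonlinear regression.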
# [26] = tested on: Rattus norvegicus; experiment: Reduction of infarct volume in rat with distal middle cerebral artery occlusion at total dose of 52 mg/kg after 30 min of initiation (duration of effect 6 h); assay type: functional
# [27] = tested on: Rattus norvegicus; experiment: Reduction of infarct volume in rat with distal middle cerebral artery occlusion at total dose of 52 mg/kg after -15 min of initiation (duration of effect 6 h); assay type: functional
# [28] = tested on: Rattus norvegicus; experiment: Reduction of infarct volume in rat with proximal middle cerebral artery occlusion at total dose of 52 mg/kg after -15 min of initiation (duration of effect 6 h); assay type: functional
# [29] = tested on: Rattus norvegicus; experiment: Reduction of infarct volume in rat with proximal middle cerebral artery occlusion at total dose of 52 mg/kg after 180 min of initiation (duration of effect 6 h); nd=Not determined; assay type: functional
smiles,measurement,setting,value
O=C(O)/C(=C/c1c(C(=O)O)[nH]c2cc(Cl)cc(Cl)c12)c1ccncc1,IC50,[1],151 nM
O=C(O)/C(=C/c1c(C(=O)O)[nH]c2cc(Cl)cc(Cl)c12)c1ccc(Cl)cc1Cl,IC50,[1],116 nM
O=C(NCCc1ccccc1)/C(=C/c1c(C(=O)O)[nH]c2cc(Cl)cc(Cl)c12)c1ccccc1,IC50,[1],224 nM
CN(C)C(=O)/C(=C/c1c(C(=O)O)[nH]c2cc(Cl)cc(Cl)c12)c1ccccc1,IC50,[1],68 nM
O=C(O)/C(=C/c1c(C(=O)O)[nH]c2cc(Cl)cc(Cl)c12)c1ccccn1,IC50,[1],1020 nM
O=C(O)/C(=C/c1c(C(=O)O)[nH]c2cc(Cl)cc(Cl)c12)c1ccc(Cl)cc1,IC50,[1],65 nM
N#C/C(=C/c1c(C(=O)O)[nH]c2cc(Cl)cc(Cl)c12)c1ccc(N)cc1,IC50,[1],4660 nM
COc1cccc(/C(=C\c2c(C(=O)O)[nH]c3cc(Cl)cc(Cl)c23)C(=O)O)c1,IC50,[1],117 nM
O=C(Nc1ccccc1)/C(=C/c1c(C(=O)O)[nH]c2cc(Cl)cc(Cl)c12)c1ccccc1,IC50,[1],15 nM
O=C(O)c1[nH]c2cc(Cl)cc(Cl)c2c1/C=C/C(=O)N1CCCCC1,IC50,[1],38 nM
O=C(O)/C(=C/c1c(C(=O)O)[nH]c2cc(Cl)cc(Cl)c12)c1ccccc1Cl,IC50,[1],212 nM
CN(C)c1cccc(/C(=C\c2c(C(=O)O)[nH]c3cc(Cl)cc(Cl)c23)C(=O)O)c1,IC50,[1],225 nM
O=C(O)/C(=C\c1c(C(=O)O)[nH]c2cc(Cl)cc(Cl)c12)c1ccccc1,IC50,[1],157 nM
COc1ccc(/C(=C\c2c(C(=O)O)[nH]c3cc(Cl)cc(Cl)c23)C(=O)O)cc1,IC50,[1],136 nM
O=C(O)/C(=C/c1c(C(=O)O)[nH]c2cc(Cl)cc(Cl)c12)c1cccnc1,IC50,[1],126 nM
CNC(=O)/C(=C/c1c(C(=O)O)[nH]c2cc(Cl)cc(Cl)c12)c1ccccc1,IC50,[1],50 nM
NC(=O)/C(=C/c1c(C(=O)O)[nH]c2cc(Cl)cc(Cl)c12)c1ccccc1,IC50,[1],20 nM
O=C(O)/C(=C/c1c(C(=O)O)[nH]c2cc(Cl)cc(Cl)c12)c1ccoc1,IC50,[1],21 nM
O=C(O)/C(=C/c1c(C(=O)O)[nH]c2cc(Cl)cc(Cl)c12)c1ccc(Br)cc1,IC50,[1],29 nM
O=C(O)/C(=C/c1c(C(=O)O)[nH]c2cc(Cl)cc(Cl)c12)c1ccsc1,IC50,[2],9.6 nM
same,IC50,[1],14 nM
same,IC50,[3],87 nM
same,ED50,[4],29.5 mg/kg
same,ED50,[5],18.6 mg/kg
same,ED50,[6],35 mg/kg
same,ED50,[7],54.1 mg/kg
Nc1cccc(/C(=C\c2c(C(=O)O)[nH]c3cc(Cl)cc(Cl)c23)C(=O)O)c1,Reduction,[8],68% and 57% and 76% and 71%
same,Reduction,[9],77%
same,Reduction,[10],50%
same,Reduction,[11],41%
same,Reduction,[12],58% and 59%
same,Reduction,[13],13%
same,Reduction,[14],40%
same,Reduction,[15],73%
same,Reduction,[16],28%
same,Reduction,[17],0%
same,Reduction,[18],12%
same,Reduction,[19],48%
same,Reduction,[20],49%
same,Reduction,[21],13%
same,Reduction,[22],32%
same,IC50,[2],24.3 nM
same,IC50,[3],364 nM
same,ED50,[4],14.9 mg/kg
same,ED50,[5],10.8 mg/kg
same,ED50,[6],15 mg/kg
same,ED50,[7],30.6 mg/kg
same,half-life,[23],> 1 h
O=C(O)/C(=C/c1c(C(=O)O)[nH]c2cc(Cl)cc(Cl)c12)c1ccccc1,IC50,[2],10.9 nM
same,IC50,[3],282 nM
same,ED50,[4],37 mg/kg
same,ED50,[5],12.2 mg/kg
same,ED50,[6],59 mg/kg
same,ED50,[7],29 mg/kg
same,IC50,[24],11 nM
O=C(O)/C(=C/c1c(C(=O)O)[nH]c2cc(Cl)cc(Cl)c12)c1cccc(NC(=O)c2ccccc2)c1,IC50,[1],512 nM
O=c1[nH]c2cc(Cl)ccc2c(O)c1-c1cccc(Oc2ccccc2)c1,IC50,[2],13.2 nM
same,IC50,[3],31 nM
same,ED50,[4],5.2 mg/kg
same,ED50,[5],1 mg/kg
same,ED50,[6],< 0.05 mg/kg
same,ED50,[7],3.5 mg/kg
O=C(O)/C(=C/c1c(C(=O)O)[nH]c2cc(Cl)cc(Cl)c12)c1cccc2ccccc12,IC50,[1],145 nM
O=C(O)/C(=C/c1c(C(=O)O)[nH]c2cc(Cl)cc(Cl)c12)c1ccc(F)cc1,IC50,[1],35.5 nM
CS(=O)(=O)Nc1ccc(/C(=C\c2c(C(=O)O)[nH]c3cc(Cl)cc(Cl)c23)C(=O)O)cc1,IC50,[1],167 nM
O=C(O)/C(=C/c1c(C(=O)O)[nH]c2cc(Cl)cc(Cl)c12)c1cccs1,IC50,[1],9 nM
Nc1cccc(/C(=C/c2c(C(=O)O)[nH]c3cc(Cl)cc(Cl)c23)C(=O)O)c1,Ki,[25],553 nM
Cc1ccc(/C(=C\c2c(C(=O)O)[nH]c3cc(Cl)cc(Cl)c23)C(=O)O)cc1,IC50,[1],105 nM
O=C(O)/C(=C/c1c(C(=O)O)[nH]c2cc(Cl)cc(Cl)c12)c1ccco1,IC50,[1],22 nM
O=C(O)/C(=C/c1c(C(=O)O)[nH]c2cc(Cl)cc(Cl)c12)c1ccc(C(F)(F)F)cc1,IC50,[1],89 nM
O=C(NCc1ccccc1)/C(=C/c1c(C(=O)O)[nH]c2cc(Cl)cc(Cl)c12)c1ccccc1,IC50,[1],31 nM
COC(=O)Nc1cccc(/C(=C\c2c(C(=O)O)[nH]c3cc(Cl)cc(Cl)c23)C(=O)O)c1,IC50,[2],114 nM
same,IC50,[1],114 nM
same,IC50,[3],840 nM
same,ED50,[4],> 64 mg/kg
same,ED50,[5],8.5 mg/kg
same,ED50,[6],> 64 mg/kg
same,ED50,[7],> 128 mg/kg
O=C(O)/C(=C/c1c(C(=O)O)[nH]c2cc(Cl)cc(Cl)c12)c1ccc([N+](=O)[O-])cc1,IC50,[1],21 nM
O=C(/C=C/c1c(C(=O)[O-])[nH]c2cc(Cl)cc(Cl)c12)Nc1ccccc1.[Na+] [GAVESTINEL SODIUM],IC50,[2],15.2 nM
same,IC50,[3],262 nM
same,ED50,[4],> 64 mg/kg
same,ED50,[5],> 25 mg/kg
same,ED50,[7],> 32 mg/kg
O=C(/C=C/c1c(C(=O)O)[nH]c2cc(Cl)cc(Cl)c12)Nc1ccccc1 [GAVESTINEL],IC50,[1],15 nM
O=c1[nH]c2cc(Cl)c(Cl)c([N+](=O)[O-])c2[nH]c1=O [LICOSTINEL],Reduction,[26],33% and 24%
same,Reduction,[27],18%
same,Reduction,[28],50%
same,Reduction,[29],28%
same,IC50,[2],20 nM
same,IC50,[3],183 nM
same,ED50,[4],14.7 mg/kg
same,ED50,[5],3.7 mg/kg
same,ED50,[6],3.5 mg/kg
same,ED50,[7],46.3 mg/kg
